Assay outcomes from PubChem BioAssay.
Most compounds without a hit are left out; they make up all but 4.6% or so of the library.
CHO parental Ca = ATP-evoked calcium signal inhibitors, parental CHO, primary screen, counter-screen for OX1R antagonist project, cell-based, fluorescence, Fluo-8 calcium dye; 330,000 compounds, 0.63% hits; parental CHO-K1, ATP-induced calcium, Fluo-8 fluorescence; inhibition, % at 5.6 µM;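 active = inhibition above that plate's mean sample inhibition plus 3 SD, cut at about 26% in these data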
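test system = CHO parental line | reagent = ATP stimulus | measured by = intracellular calcium via Fluo-8 no-wash fluorescent dye | control set = ATP and no-ATP DMSO wells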
TAAR1 agonist = human TAAR1 agonists, primary screen, Fluo-8 calcium fluorescence, CHO RD-HGA16 cells; Trace amine-associated receptor 1 (Homo sapiens), Q96RJ0; vehicle wells 0%, saturating PEA agonist 100%; activation, % at 3 µM; 360,000 compounds, 0.99% hits; AID 624467, 2012;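 active = activation above the mean activation of all test compounds in the run plus 3 SD, cut at about 38% in these data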
Target sequence (Q96RJ0 whole entry, looked up): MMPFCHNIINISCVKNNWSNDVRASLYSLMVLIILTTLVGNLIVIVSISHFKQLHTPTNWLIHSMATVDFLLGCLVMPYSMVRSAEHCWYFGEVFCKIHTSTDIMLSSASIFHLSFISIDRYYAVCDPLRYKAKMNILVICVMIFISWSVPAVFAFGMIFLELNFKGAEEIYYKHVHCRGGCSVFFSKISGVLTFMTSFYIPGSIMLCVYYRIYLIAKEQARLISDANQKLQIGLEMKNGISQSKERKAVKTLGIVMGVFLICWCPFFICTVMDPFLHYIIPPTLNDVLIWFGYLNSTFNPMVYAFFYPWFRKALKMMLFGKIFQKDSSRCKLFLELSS
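Repeats: no replicates (n 1) | Material: CHO-derived RD-HGA16 cells with stable Gα16 and human TAAR1 | Technique: Kinetic Fluo-8 calcium fluorescence | Schedule: 17-24 h seeding, 75 min 37 °C dye, 30 min RT | Evaluation: % activation from peak over basal fluorescence ratio, DMSO-to-PEA scaled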
TAAR1 antagonist = human TAAR1 antagonists, primary screen, Fluo-8 calcium fluorescence, CHO RD-HGA16 cells; antagonist; inhibition, % at 3 µM; 360,000 compounds, 1.5% hits;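 active = inhibition above a per-plate cutoff, the mean inhibition of test compounds on that plate plus 3 SD, cut at about 49% in these data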
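test system = CHO RD-HGA16 cells bearing hTAAR1 | replication = singlicate | controls = DMSO-only wells and EC80 β-PEA-stimulated wells | reagent = EC80 β-phenethylamine stimulus | read-out basis = percent inhibition of PEA-evoked calcium signal, max/basal emission ratio | schedule = seeding 17-24 h prior, 75-min 37 °C, 30-min RT dye loading | signal = kinetic Fluo-8 calcium fluorescence measurement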
GPR7 antag = GPR7 receptor antagonists, primary screen, cell-based, fluorescence, single concentration; AID 1861, 2009; GPR7-expressing cells, fluorescence antagonist assay; inhibition, % at 4.4 µM; 290,000 compounds, 1.1% hits; in the data active = inhibition above about 16%, passing the limit was not always enough;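 note: cells stimulated with the agonist NPW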
Target sequence (P48145 whole entry, looked up): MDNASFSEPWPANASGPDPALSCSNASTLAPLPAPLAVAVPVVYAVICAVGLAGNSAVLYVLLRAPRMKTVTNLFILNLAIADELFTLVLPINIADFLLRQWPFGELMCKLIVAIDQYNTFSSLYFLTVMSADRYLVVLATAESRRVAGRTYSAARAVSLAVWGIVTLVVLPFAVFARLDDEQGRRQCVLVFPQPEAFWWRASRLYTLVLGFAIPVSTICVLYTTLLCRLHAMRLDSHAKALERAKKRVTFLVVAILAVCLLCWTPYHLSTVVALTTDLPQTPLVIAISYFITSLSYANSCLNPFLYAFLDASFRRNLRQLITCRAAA
OX1R antag-1 = OX1R (HCRTR1) antagonists, primary screen, fluorescence, CHO/OX1R cells, Fluo-8 calcium, orexin A | 330,000 compounds, 0.43% hits | Fluo-8 calcium fluorescence | Orexin/Hypocretin receptor type 1 (Homo sapiens), O43613 | inhibition, % at 5 µM;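 active = inhibition above its plate's threshold, mean inhibition of all tested compounds on the plate plus 3 SD, cut at about 37% in these data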
OX1R antag-2 = antagonists of human orexin 1 receptor (OX1R); OX1R-expressing cells, FRET antagonist read-out; inhibition, % at 6.6 µM; 330,000 compounds, 1.8% hits; in the data active = inhibition mostly above about 38%, no sharp cut-off; inactive = mostly below about 40%
OX1R Fluo8 conf = OX1R (HCRTR1) antagonists, confirmation, fluorescence, CHO/OX1R cells, Fluo-8 calcium, orexin A; 1,100 compounds, 38% hits; inhibition, % at 5 µM; shares compounds with OX1R antag-1; orexin A calcium Fluo-8 fluorescence; in the data active = inhibition above about 29%
CHO Ca triplic = ATP-evoked calcium inhibition in parental CHO, counter-screen for OX1R antagonist project, cell-based, fluorescence, CHO-K1, triplicate; ATP-induced calcium, Fluo-8 fluorescence; 1,100 compounds, 9.3% hits; shares compounds with OX1R antag-1; AID 492965, 2010; inhibition, % at 5.6 µM;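 active = inhibition above a per-plate limit, the mean inhibition of that plate's test compounds plus 3 SD, cut at about 25% in these data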
OX1R HTRF conf = OX1R (HCRTR1) antagonists, confirmation, cell-based, HTRF; inhibition, % at 6.6 µM; 1,800 compounds, 49% hits; AID 492964, 2010; OX1R-expressing cells, HTRF antagonist assay; shares compounds with OX1R antag-2; in the data active = inhibition above about 55%;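 note: CHO cells expressing OX1R stimulated with orexin A at about EC80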
CHO-K1 HTRF cnt = signal inhibition in parental CHO-K1 cells, counter-screen for OX1R antagonist project, cell-based, HTRF; shares compounds with OX1R antag-2; AID 493232, 2011; inhibition, % at 6.6 µM; 1,800 compounds, 48% hits; HTRF counterscreen; in the data active = inhibition above about 17%
Of the large screens only hits and unclear results are named; the others gave an inactive call (follow-up assays come after a bar, where shown).

O=C1c2ccccc2-c2n[nH]c(=O)c3ccc(N4CCCCC4)c1c23	none | OX1R Fluo8 conf inactive | CHO Ca triplic inactive
CCn1c2ccccc2c2nc3cc(OC)c(OC)cc3nc21	none
Cc1cccc(NC(=O)c2ccc(F)c(S(=O)(=O)NCc3ccco3)c2)c1	OX1R antag-1 58.1, OX1R antag-2 85.5 | OX1R Fluo8 conf 43.6 | CHO Ca triplic inactive | OX1R HTRF conf 74.7 | CHO-K1 HTRF cnt inactive
COc1cc(-n2c(=O)c3ccccc3n(CC(=O)c3ccc(F)cc3)c2=O)cc(OC)c1OC	none
CCC(=O)c1ccc(OCC(=O)Nc2nc(C)cs2)cc1	none (no result: GPR7 antag)
CCOC(=O)N1CCN(Cc2cn[nH]c2-c2cc3ccccc3o2)CC1	none
CCn1c2ccccc2c2nc3ccccc3nc21	OX1R antag-2 92.9 (no result: TAAR1 agonist, TAAR1 antagonist) | OX1R Fluo8 conf 43.1 | CHO Ca triplic inactive | OX1R HTRF conf 92.6 | CHO-K1 HTRF cnt inactive
Cc1ccc(N(CC(=O)NCCc2ccc(Cl)cc2)S(=O)(=O)c2c(C)noc2C)cc1	OX1R antag-2 48.6 | OX1R Fluo8 conf 59.5 | CHO Ca triplic inactive | OX1R HTRF conf 86.3 | CHO-K1 HTRF cnt inactive
O=C(N/N=C/c1c[nH]c2ccccc12)c1sc2ccccc2c1Cl	OX1R antag-2 89.7 | OX1R Fluo8 conf 40.5 | CHO Ca triplic inactive | OX1R HTRF conf 63.4 | CHO-K1 HTRF cnt inactive
CC(=O)C[C@@H](O)CC(=O)[C@@H]1OC(=O)CCCCCCc2ccccc21	none (no result: GPR7 antag)
CCc1nc2c(OCCOc3ccc(F)cc3)cccn2c1N(C)C(=O)C(C)C	none (no result: CHO parental Ca, GPR7 antag, OX1R antag-1, OX1R antag-2)
CN(Cc1ccc(Cl)s1)C(=O)CN1C(=O)N(C)C2(CCCCC2)C1=O	none (no result: CHO parental Ca, GPR7 antag, OX1R antag-1, OX1R antag-2)
OC(CN1CCCCC1)Cn1c2ccccc2c2cc(Br)ccc21 (centres undefined)	none | OX1R Fluo8 conf inactive | CHO Ca triplic inactive
CCOc1cc(C(=S)N2CCOCC2)cc(Br)c1OS(=O)(=O)c1ccccc1	OX1R antag-2 47.4 | OX1R Fluo8 conf 51.6 | CHO Ca triplic inactive | OX1R HTRF conf 62.1 | CHO-K1 HTRF cnt inactive
Cc1noc(C)c1COC(=O)c1ccc2c(c1)S(=O)(=O)c1ccccc1C2=O	OX1R antag-1 59.4, OX1R antag-2 111.0 | OX1R Fluo8 conf 64.7 | CHO Ca triplic inactive | OX1R HTRF conf 102.3 | CHO-K1 HTRF cnt 17.3
Cc1ccc(-c2cc(C(=O)Nc3cc(C(=O)O)ccc3C)c3ccccc3n2)cc1	none
CCC(=O)c1ccc(OCC(=O)OCC(=O)c2cc(C)n(C)c2C)cc1	none
O=C(Cc1c[nH]c2ccccc12)Nc1ccc(Nc2ccncc2)cc1	none (no result: CHO parental Ca, GPR7 antag, OX1R antag-1, OX1R antag-2)
Cc1ccc2nsnc2c1S(=O)(=O)NCCc1c(C)[nH]c2ccc(F)cc12	OX1R antag-1 69.6, OX1R antag-2 78.0 | OX1R Fluo8 conf 37.6 | CHO Ca triplic inactive | OX1R HTRF conf 62.0 | CHO-K1 HTRF cnt inactive
CC(C)(OC(=O)c1cccs1)c1cc2ccccc2c(=O)o1	none (no result: GPR7 antag)
Cc1cc2nn(-c3ccccc3)nc2cc1NC(=O)c1cccs1	OX1R antag-1 61.2, OX1R antag-2 79.5 | OX1R Fluo8 conf inactive | CHO Ca triplic inactive | OX1R HTRF conf 69.7 | CHO-K1 HTRF cnt 18.5
CC(=O)NC(Cc1c[nH]c2ccccc12)C(=O)N/N=C/c1ccccc1 (centres undefined)	OX1R antag-1 64.3, OX1R antag-2 72.9 | OX1R Fluo8 conf 35.5 | CHO Ca triplic inactive | OX1R HTRF conf 72.2 | CHO-K1 HTRF cnt inactive
Cc1cc(NCCCN)nc(-c2ccccc2O)n1	OX1R antag-2 55.2 | OX1R Fluo8 conf inactive | CHO Ca triplic inactive | OX1R HTRF conf inactive | CHO-K1 HTRF cnt inactive
COc1ccc(-c2cn3cc(C)ccc3n2)cc1Br	none
CC(Sc1ccc(Cl)cc1)C(=O)NNC(=O)c1ccccc1O (centres undefined)	OX1R antag-2 65.5 | OX1R Fluo8 conf 31.9 | CHO Ca triplic inactive | OX1R HTRF conf 74.7 | CHO-K1 HTRF cnt inactive
COc1ccc(-c2cc(C(=O)Nc3ccccc3SC)no2)cc1OC	none
CC12CCC(C(=O)Nc3ccc(Br)cn3)(OC1=O)C2(C)C (centres undefined)	none
COc1cccc(CN2CCN(C(=O)c3cc(-c4ccccn4)nc4ccc(Cl)cc34)CC2)c1	none
COC(=O)[C@]12C[C@H](CC(=O)NCc3cccc4ccccc34)C(=O)N(CCC3=CCCCC3)C1=C[C@H](C(C)(C)C)O[C@@H]2C	none (no result: CHO parental Ca, GPR7 antag, OX1R antag-1, OX1R antag-2)
CCc1ccc(-c2cc(C)no2)cc1S(=O)(=O)NCCCN1CCN(c2ccccc2)CC1	OX1R antag-2 41.0 | OX1R Fluo8 conf inactive | CHO Ca triplic inactive | OX1R HTRF conf inactive | CHO-K1 HTRF cnt inactive
COC(=O)[C@@]1(Cc2ccc(F)cc2)[C@H]2c3cc(C(=O)N(C)C)n(Cc4ccc(S(C)(=O)=O)cc4)c3C[C@H]2CN1C(=O)c1ccccc1	none (no result: CHO parental Ca, GPR7 antag, OX1R antag-1, OX1R antag-2)
C=CCN=C1CC(C)(C)C(C(=O)OC)C(O)=C1C(=O)CCC (centres undefined)	none
CN1CCN(C2=C(Cl)C(=O)c3ccccc3C2=O)CC1	none (no result: CHO parental Ca, GPR7 antag, OX1R antag-1, OX1R antag-2)
CC(C)(C)c1ccc(S(=O)(=O)N(CCCN2CCOCC2)Cc2cccs2)cc1	OX1R antag-1 102.7 | OX1R Fluo8 conf inactive | CHO Ca triplic inactive
COc1nc(N(c2ccccc2)c2ccccc2)nc(-n2ccnc2)n1	OX1R antag-1 45.5 | OX1R Fluo8 conf 43.1 | CHO Ca triplic inactive
COc1cc(NC(=O)CSCc2cnn(-c3ccccc3)c2-n2cccc2)cc(OC)c1	OX1R antag-1 49.7, OX1R antag-2 78.0 | OX1R Fluo8 conf inactive | CHO Ca triplic inactive | OX1R HTRF conf 89.1 | CHO-K1 HTRF cnt inactive
C=C(C)COc1ccc2c(C)c(CC(=O)OC)c(=O)oc2c1C	none (no result: TAAR1 agonist, TAAR1 antagonist) | OX1R Fluo8 conf inactive | CHO Ca triplic inactive
O=C(Nc1cccc(Cl)c1)c1ccc(F)c(S(=O)(=O)NCc2cccs2)c1	OX1R antag-1 63.5, OX1R antag-2 84.6 | OX1R Fluo8 conf 30.7 | CHO Ca triplic inactive | OX1R HTRF conf 77.8 | CHO-K1 HTRF cnt inactive
Oc1ccccc1/C=N/Nc1nn[nH]n1	none
CC(=O)N/C(=C\c1ccccc1)C(=O)OC(C)C(=O)c1ccccc1 (centres undefined)	none (no result: GPR7 antag)
COc1ccccc1CNC(=O)COC(=O)C1CCN(S(=O)(=O)c2ccccc2)CC1	none (no result: GPR7 antag)
